Results reported in ChEMBL document CHEMBL1772991, “Synthesis and structure-activity relationship of tricyclic carboxylic acids as novel anti-histamines” (Bioorg Med Chem, 2011).

How the values were obtained:
[1] = Permeability from apical to basolateral side of human Caco2 cells after 120 mins; settings: Caco-2
Histamine H1 receptor = Histamine H1 receptor (Homo sapiens, UniProt P35367); test: Displacement of [3H]pyrilamine from human histamine H1 receptor expressed in CHO-K1 cells after 60 mins by scintillation counting; type: cell-based
Histamine H1 receptor, sequence (P35367 whole entry): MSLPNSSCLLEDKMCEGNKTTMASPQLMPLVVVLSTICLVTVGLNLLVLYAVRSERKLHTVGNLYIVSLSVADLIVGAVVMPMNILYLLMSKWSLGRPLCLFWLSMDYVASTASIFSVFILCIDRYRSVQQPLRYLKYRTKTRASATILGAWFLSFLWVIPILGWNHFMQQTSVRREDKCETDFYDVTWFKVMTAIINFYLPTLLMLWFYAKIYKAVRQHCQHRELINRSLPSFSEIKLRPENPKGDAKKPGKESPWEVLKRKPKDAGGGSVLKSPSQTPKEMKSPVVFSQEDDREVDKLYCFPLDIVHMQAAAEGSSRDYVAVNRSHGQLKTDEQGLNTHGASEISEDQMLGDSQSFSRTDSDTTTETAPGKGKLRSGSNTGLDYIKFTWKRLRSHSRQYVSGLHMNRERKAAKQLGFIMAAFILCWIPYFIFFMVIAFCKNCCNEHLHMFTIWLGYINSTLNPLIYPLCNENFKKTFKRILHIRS

Mus musculus [2] = species on record: Mus musculus; test: animal or person; type: functional; settings: ddY, po
Mus musculus [3] = test: Antiinflammatory activity in ovalbumin-sensitized BALB/c mouse biphasic allergic model assessed as late type reaction at 10 mg/kg, po administered 1 hr before ovalbumin challenge measured 24 hrs after elicitation by ear swelling assay; type: functional
In short: (§1)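 Female Balb/c mice, 8 weeks old, sensitized i.p. with OVA plus alum. Two weeks later, compound given orally as a 0.5% methylcellulose suspension at 10 mg/kg, 1 h before intradermal OVA into the ear.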

Mus musculus [4] = test: Antiinflammatory activity in ovalbumin-sensitized BALB/c mouse biphasic allergic model assessed as immediate type reaction at 10 mg/kg, po administered 1 hr before ovalbumin challenge measured 1 hr after elicitation by ear swelling assay; type: functional; in short: as §1
Mus musculus [5] = species on record: Mus musculus; test: Ex vivo receptor occupancy of histamine H1 receptor in mouse brain at ED70 after 30 mins by scintillation counting; type: functional
Mus musculus [6] = test: In vivo antihistaminic activity at histamine H1 receptor in ddY mouse assessed as inhibition of histamine-induced skin vascular permeability at 3 mg/kg, po administered 1 hr before histamine challenge by Evan's blue staining; type: functional
In short: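 Female ddY mice, 8 weeks old, dosed orally at 3 mg/kg as a suspension in 0.5% methylcellulose, 1 h before intradermal histamine ([…]) into back skin, following i.v. Evans blue. Mice sacrificed 30 min after histamine; dyed area measured. % inhibition, mean ± SE of six mice.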

[7] = target: T1, Adrenergic receptor alpha-1 (Homo sapiens, UniProt P35348+P25100+P35368); test: Displacement of [3H]prazosin from human adrenergic alpha1 expressed in CHO-K1 cells after 30 mins by scintillation counting; type: cell-based
T1 sequence (P35348 whole entry): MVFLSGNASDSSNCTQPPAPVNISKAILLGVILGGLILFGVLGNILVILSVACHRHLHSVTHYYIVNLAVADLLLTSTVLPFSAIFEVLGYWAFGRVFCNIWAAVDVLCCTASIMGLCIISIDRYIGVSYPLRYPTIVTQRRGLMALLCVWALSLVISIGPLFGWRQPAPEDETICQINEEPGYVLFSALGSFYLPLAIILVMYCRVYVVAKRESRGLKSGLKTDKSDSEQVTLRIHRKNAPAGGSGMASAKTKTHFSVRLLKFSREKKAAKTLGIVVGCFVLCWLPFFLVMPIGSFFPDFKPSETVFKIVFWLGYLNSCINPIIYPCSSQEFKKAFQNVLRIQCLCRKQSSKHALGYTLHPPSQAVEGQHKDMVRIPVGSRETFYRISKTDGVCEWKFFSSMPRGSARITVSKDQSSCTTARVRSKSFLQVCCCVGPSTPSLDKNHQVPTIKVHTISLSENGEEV
T1 sequence (P25100 whole entry): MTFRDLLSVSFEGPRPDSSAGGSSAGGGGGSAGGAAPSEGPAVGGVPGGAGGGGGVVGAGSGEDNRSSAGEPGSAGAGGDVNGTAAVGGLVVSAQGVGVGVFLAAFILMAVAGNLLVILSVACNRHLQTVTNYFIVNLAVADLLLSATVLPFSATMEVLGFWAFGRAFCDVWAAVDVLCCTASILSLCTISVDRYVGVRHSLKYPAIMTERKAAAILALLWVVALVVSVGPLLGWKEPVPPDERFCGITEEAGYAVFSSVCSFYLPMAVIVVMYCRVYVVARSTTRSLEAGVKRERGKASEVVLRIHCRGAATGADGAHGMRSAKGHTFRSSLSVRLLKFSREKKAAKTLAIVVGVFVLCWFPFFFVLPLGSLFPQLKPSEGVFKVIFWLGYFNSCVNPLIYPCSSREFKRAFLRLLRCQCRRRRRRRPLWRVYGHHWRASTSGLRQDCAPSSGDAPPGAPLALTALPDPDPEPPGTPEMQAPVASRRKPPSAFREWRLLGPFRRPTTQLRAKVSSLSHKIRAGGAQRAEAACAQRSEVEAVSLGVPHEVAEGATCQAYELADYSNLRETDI
T1 sequence (P35368 whole entry): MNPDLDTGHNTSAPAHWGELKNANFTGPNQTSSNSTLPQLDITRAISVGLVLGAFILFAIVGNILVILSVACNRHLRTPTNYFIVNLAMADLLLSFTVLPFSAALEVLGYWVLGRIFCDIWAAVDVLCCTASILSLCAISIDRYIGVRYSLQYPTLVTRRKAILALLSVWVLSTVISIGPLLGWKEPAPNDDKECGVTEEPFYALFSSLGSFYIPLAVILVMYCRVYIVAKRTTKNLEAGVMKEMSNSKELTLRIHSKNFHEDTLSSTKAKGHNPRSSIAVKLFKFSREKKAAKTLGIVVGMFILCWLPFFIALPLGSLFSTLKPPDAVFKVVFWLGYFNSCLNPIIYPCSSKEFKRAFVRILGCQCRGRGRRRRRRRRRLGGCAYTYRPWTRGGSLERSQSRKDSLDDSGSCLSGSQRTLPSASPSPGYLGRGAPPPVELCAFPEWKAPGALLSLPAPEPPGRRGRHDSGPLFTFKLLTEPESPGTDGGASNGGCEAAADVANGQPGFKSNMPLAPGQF
In short: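 Membranes from stable recombinant CHO-K1 cells expressing human α1 adrenoceptor were incubated with graded compound concentrations and 0.3 nM [3H]-prazosin in 50 mM Tris-HCl pH 7.6 for 30 min at room temperature. Nonspecific binding was defined with 1 µM prazosin. Samples were filtered on GF/B, washed and scintillation counted; specific binding is total minus nonspecific. Single experiment.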

Homo sapiens = species on record: Homo sapiens; test: Ratio of IC50 for human adrenergic alpha1 to IC50 for human histamine H1 receptor
[8] = Oral bioavailability in fasted rat at 10 mg/kg after 24 hrs; type: ADME, organism-based; settings: in vivo
In short: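 Fasted male rats (n = 3 per route). Dosing: 1 mg/kg i.v. in 5% glucose/0.1 N HCl (9:1), or 10 mg/kg p.o. as a 0.5% methylcellulose suspension. Jugular blood sampled up to 24 h (po: 15, 30 min, 1, 2, 4, 6, 24 h) and plasma stored at -70 °C. AUCs taken from plasma concentration–time courses. BA = (AUCpo/Dpo)/(AUCiv/Div) × 100.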

## Cn1c(N2CCN(CC/C=C3/c4ccccc4CCc4ccc(CC(=O)O)cc43)CC2)cc(=O)n(C)c1=O
[1]
  Papp A→B at 2 h: 14.7 ×10⁻⁶ cm/s
Histamine H1 receptor
  IC50: 195 nM

## Cn1c(N2CCN(CCCN3c4ccccc4COc4ccc(CC(=O)O)cc43)CC2)cc(=O)n(C)c1=O
[1]
  Papp A→B at 2 h: 3 ×10⁻⁶ cm/s
Histamine H1 receptor
  IC50: 255 nM

## Cn1c(N2CCN(CC/C=C3\c4ccccc4COc4ccc(CC(=O)O)cc43)CC2)cc(=O)n(C)c1=O
[1]
  Papp A→B at 2 h: 4.7 ×10⁻⁶ cm/s
Histamine H1 receptor
  IC50: 540 nM

## CN1CCC(=C2c3ccccc3CC(=O)c3sccc32)CC1 [KETOTIFEN]
Mus musculus [2]
  ED70: 0.067 mg/kg
Mus musculus [3]
  inhibition in vivo at 10 mg/kg: 3%
Mus musculus [4]
  inhibition in vivo at 10 mg/kg: 119%

## Cn1c(N2CCCN(CC/C=C3/c4ccccc4CCc4ccc(C(=O)O)cc43)CC2)cc(=O)n(C)c1=O
[1]
  Papp A→B at 2 h: 6.9 ×10⁻⁶ cm/s
Histamine H1 receptor
  IC50: 153 nM

## Cn1c(N2CCN(CC/C=C3/c4ccccc4COc4ccc(C(=O)O)cc43)CC2)cc(=O)n(C)c1=O
Histamine H1 receptor
  IC50: 325 nM

## CC(C)(C(=O)O)c1ccc(C(O)CCCN2CCC(C(O)(c3ccccc3)c3ccccc3)CC2)cc1 (stereo not drawn) [FEXOFENADINE]
Mus musculus [3]
  inhibition in vivo at 10 mg/kg: 6%
Mus musculus [5]
  Activity: 12%
Mus musculus [4]
  inhibition in vivo at 10 mg/kg: 61%

## Cn1c(N2CCN(CCCN3c4ccccc4Sc4ccc(CC(=O)O)cc43)CC2)cc(=O)n(C)c1=O
Mus musculus [6]
  inhibition in vivo at 3 mg/kg: 82%
Mus musculus [2]
  ED70: 1.61 mg/kg
Mus musculus [3]
  inhibition in vivo at 10 mg/kg: 64%
[7]
  IC50: 430 nM
Homo sapiens
  Ratio IC50: 11
Mus musculus [5]
  Activity: 38%
Mus musculus [4]
  inhibition in vivo at 10 mg/kg: 73%

## CC(C(=O)O)c1ccc2c(c1)N(CCCN1CCCN(c3cc(=O)n(C)c(=O)n3C)CC1)c1ccccc1CO2 (stereo not drawn)
[1]
  Papp A→B at 2 h: 1.9 ×10⁻⁶ cm/s
Histamine H1 receptor
  IC50: 128 nM

## Cn1c(N2CCCN(CC/C=C3/c4ccccc4CCc4ccc(CC(=O)O)cc43)CC2)cc(=O)n(C)c1=O
[1]
  Papp A→B at 2 h: 4.8 ×10⁻⁶ cm/s
Histamine H1 receptor
  IC50: 135 nM

## Cn1c(N2CCN(CC/C=C3/c4ccccc4COc4ccc(CC(=O)O)cc43)CC2)cc(=O)n(C)c1=O
[1]
  Papp A→B at 2 h: 7.3 ×10⁻⁶ cm/s
Mus musculus [6]
  inhibition in vivo at 3 mg/kg: 53%
Histamine H1 receptor
  IC50: 84 nM
Mus musculus [3]
  inhibition in vivo at 10 mg/kg: 78%
[7]
  IC50: 4800 nM
Homo sapiens
  Ratio IC50: 57
[8]
  bioavailability: 76%
Mus musculus [4]
  inhibition in vivo at 10 mg/kg: 105%

## Cn1c(N2CCCN(CCCN3c4ccccc4COc4ccc(C(C)(C)C(=O)O)cc43)CC2)cc(=O)n(C)c1=O
[1]
  Papp A→B at 2 h: 4.6 ×10⁻⁶ cm/s
Histamine H1 receptor
  IC50: 150 nM

## Cn1c(N2CCCN(CC/C=C3/c4ccccc4COc4ccc(CC(=O)O)cc43)CC2)cc(=O)n(C)c1=O
[1]
  Papp A→B at 2 h: 4 ×10⁻⁶ cm/s
Mus musculus [6]
  inhibition in vivo at 3 mg/kg: 32%
Histamine H1 receptor
  IC50: 92 nM

## Cn1c(N2CCCN(CCCN3c4ccccc4COc4ccc(C(=O)O)cc43)CC2)cc(=O)n(C)c1=O
[1]
  Papp A→B at 2 h: 6.3 ×10⁻⁶ cm/s
Mus musculus [6]
  inhibition in vivo at 3 mg/kg: 87%
Histamine H1 receptor
  IC50: 41 nM
[8]
  bioavailability: 23%

## Cn1c(N2CCCN(CCCN3c4ccccc4CCc4ccc(C(C)(C)C(=O)O)cc43)CC2)cc(=O)n(C)c1=O
[1]
  Papp A→B at 2 h: 7 ×10⁻⁶ cm/s
Mus musculus [6]
  inhibition in vivo at 3 mg/kg: 67%
Histamine H1 receptor
  IC50: 75 nM
[8]
  bioavailability: 14%

## Cn1c(N2CCCN(CCCN3c4ccccc4COc4ccc(CC(=O)O)cc43)CC2)cc(=O)n(C)c1=O
[1]
  Papp A→B at 2 h: 1.6 ×10⁻⁶ cm/s
Histamine H1 receptor
  IC50: 128 nM

## Cn1c(N2CCN(CCCN3c4ccccc4COc4ccc(C(=O)O)cc43)CC2)cc(=O)n(C)c1=O
Histamine H1 receptor
  IC50: 140 nM
Mus musculus [5]
  Activity: 20%

## Cn1c(N2CCCN(CCCN3c4cc(C(=O)O)ccc4COc4ccccc43)CC2)cc(=O)n(C)c1=O
[1]
  Papp A→B at 2 h: 1.6 ×10⁻⁶ cm/s
Histamine H1 receptor
  IC50: 530 nM

## Cn1c(N2CCCN(CCCN3c4ccccc4CCc4ccc(C(=O)O)cc43)CC2)cc(=O)n(C)c1=O
[1]
  Papp A→B at 2 h: 4.4 ×10⁻⁶ cm/s
Mus musculus [6]
  inhibition in vivo at 3 mg/kg: 50%
Histamine H1 receptor
  IC50: 70 nM
Mus musculus [3]
  inhibition in vivo at 10 mg/kg: 46%
[8]
  bioavailability: 33%
Mus musculus [4]
  inhibition in vivo at 10 mg/kg: 30%

## Cn1c(N2CCCN(CCCN3c4ccccc4CCc4ccc(CC(=O)O)cc43)CC2)cc(=O)n(C)c1=O
[1]
  Papp A→B at 2 h: 2.6 ×10⁻⁶ cm/s
Histamine H1 receptor
  IC50: 54 nM

## Cn1c(N2CCCN(CC/C=C3/c4ccccc4COc4ccc(C(=O)O)cc43)CC2)cc(=O)n(C)c1=O
[1]
  Papp A→B at 2 h: 3.8 ×10⁻⁶ cm/s
Histamine H1 receptor
  IC50: 63 nM
